{"data": "Measurements of several laboratories", "target": "Serine/threonine-protein kinase Nek9 (NEK9, Homo sapiens, UniProt Q8TD19)", "Residues used in one study (Q8TD19 1-979)": "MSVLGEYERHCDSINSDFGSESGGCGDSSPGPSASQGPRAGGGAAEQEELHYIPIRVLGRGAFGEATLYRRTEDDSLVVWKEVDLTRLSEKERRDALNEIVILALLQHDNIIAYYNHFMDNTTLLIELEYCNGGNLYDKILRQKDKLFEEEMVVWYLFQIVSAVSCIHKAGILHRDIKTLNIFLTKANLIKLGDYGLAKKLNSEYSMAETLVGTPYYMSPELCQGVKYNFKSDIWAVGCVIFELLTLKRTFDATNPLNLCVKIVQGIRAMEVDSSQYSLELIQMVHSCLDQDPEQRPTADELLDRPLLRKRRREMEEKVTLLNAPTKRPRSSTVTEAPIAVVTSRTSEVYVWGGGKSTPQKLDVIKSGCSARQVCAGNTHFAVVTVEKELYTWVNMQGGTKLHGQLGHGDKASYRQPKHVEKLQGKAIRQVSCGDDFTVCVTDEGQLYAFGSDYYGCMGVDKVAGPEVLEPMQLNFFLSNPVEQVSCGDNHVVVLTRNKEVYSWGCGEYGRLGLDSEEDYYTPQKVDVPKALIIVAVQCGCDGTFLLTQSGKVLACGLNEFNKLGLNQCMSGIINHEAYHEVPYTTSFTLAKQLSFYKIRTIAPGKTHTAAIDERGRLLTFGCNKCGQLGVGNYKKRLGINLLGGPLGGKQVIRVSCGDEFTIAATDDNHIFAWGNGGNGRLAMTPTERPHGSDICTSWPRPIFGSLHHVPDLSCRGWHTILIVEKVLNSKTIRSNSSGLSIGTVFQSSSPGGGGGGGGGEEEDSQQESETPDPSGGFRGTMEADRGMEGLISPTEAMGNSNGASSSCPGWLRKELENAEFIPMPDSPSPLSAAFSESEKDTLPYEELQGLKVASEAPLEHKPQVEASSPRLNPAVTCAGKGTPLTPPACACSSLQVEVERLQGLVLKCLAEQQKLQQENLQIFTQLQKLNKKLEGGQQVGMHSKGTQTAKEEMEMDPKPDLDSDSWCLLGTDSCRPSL", "note": "Protocols differ between the studies behind these lines."}
{"SMILES": "COc1ncccc1-c1cnn2ccc(N3CCN(C(=O)OC(C)C)CC3)nc12", "effect on": "binding", "technique": "competition with immobilised ligand", "tested at": "1 µM", "quantity": "remaining binding", "value": "100%"}
{"SMILES": "Cn1cc(-c2cc(F)cc(N3CCn4c(cc5c4CCCC5)C3=O)c2CO)cc(Nc2ccc(N3CCN(C4COC4)CC3)cn2)c1=O", "effect on": "enzyme activity", "mode": "inhibitor", "tested at": "0.1 µM", "quantity": "inhibition", "value": "6%"}
{"SMILES": "Nc1ncc(-c2nc(N3CCOCC3)nc(N3CCOCC3)n2)c(C(F)F)n1", "effect on": "binding", "technique": "competition with immobilised ligand", "tested at": "10 µM", "quantity": "remaining binding", "value": "92%"}
{"SMILES": "CCN1CCN(Cc2ccc(NC(=O)c3ccc(C)c(Oc4ccnc5[nH]ccc45)c3)cc2C(F)(F)F)CC1", "effect on": "target engagement in cells", "mode": "inhibitor", "technique": "chemoproteomics", "cells": "Huh-7", "tested at": "10 µM", "quantity": "inhibition", "value": "-10.9%"}
{"SMILES": "CC(C)(C)c1cc(C=C(C#N)C#N)cc(Br)c1O", "effect on": "enzyme activity", "mode": "inhibitor", "tested at": "0.5 µM", "quantity": "remaining activity", "value": "103%"}
{"SMILES": "Cn1cncc1[C@](O)(COc1ccc(C#N)cc1-c1ccc(OC(F)(F)F)cc1)c1ccc(C#N)cc1", "effect on": "cell-free assay", "technique": "competition with immobilised ligand", "tested at": "1 µM", "quantity": "remaining binding", "value": "72%"}
{"SMILES": "O=c1[nH]c2ccccc2n1C1CCN(Cc2ccc(-c3[nH]c4cc5ncnc5cc4nc3-c3ccccc3)cc2)CC1", "effect on": "cell-free assay", "tested at": "0.5 µM", "quantity": "remaining signal", "value": "99.2%"}
{"SMILES": "Cn1cc(-c2cccc(N3CCc4c(sc5c4CC(C)(C)C5)C3=O)c2CO)cc(Nc2ccncn2)c1=O", "effect on": "enzyme activity", "mode": "inhibitor", "tested at": "1 µM", "quantity": "inhibition", "value": "-1%"}
